Assay [1] has as its target Glutamate NMDA receptor (Rattus norvegicus) (UniProt P35439+Q00959+Q00960+Q00961+Q62645+Q8VHN2+Q9R1M7). The assay is described as follows: Displacement of [3H]TCP from rat brain NMDA receptor at 1 uM. An outline of the steps: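 Rat brain membrane suspensions; competition for the PCP site of the NMDA receptor with [3H]TCP as radioligand. Test ligand at 1.0 μM, read-out as percent inhibition of [3H]TCP binding. Values are the mean of two experiments.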

The target in another assay is Glutamate NMDA receptor. The experiment in a line: Displacement of [3H]TCP from rat brain NMDA receptor. Put shortly: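 Rat brain membrane suspensions, PCP site of NMDA receptor; [3H]TCP as radioligand. Ligands first screened at 1.0 μM for inhibition of [3H]TCP binding. Ki determined, also with [3H]TCP, usually when inhibition at 1.0 μM reached 80% or more. Values are the mean from two experiments.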

pKi: −log10 of the molar value.

`CN(C(=N)Nc1cccc2ccccc12)c1cccc(O)c1`: the inhibition in assay [1] was 11.9%. Consider `CSc1cccc(N(C)C(=N)Nc2cccc3cnccc23)c1`, for which the inhibition in assay [1] was determined as 91.2%. Besides, on Glutamate NMDA receptor, the pKi was 6.96. Regarding `CSc1cccc(N(C)C(=N)Nc2cccc3c(Cl)nccc23)c1`, in assay [1], the inhibition was determined as 91.7%. On Glutamate NMDA receptor, this molecule had a pKi of 6.27. As to `CN(C(=N)Nc1cccc2ccccc12)c1cccc(OCc2ccccc2)c1`, the inhibition in assay [1] was -2.5%. The same measure, in the same setting: next, `CSc1cccc(N(C)C(=N)Nc2cccc3ccncc23)c1`: 73.8%; `CSc1cccc(N(C)C(=N)Nc2ccc(Br)cc2Br)c1`: 69.7%. In the case of `CN(C(=N)Nc1cccc2ccccc12)c1cccc(C(F)(F)F)c1`, the inhibition in assay [1] stood at 107%. The pKi on Glutamate NMDA receptor is 7.74. Regarding `CSc1cccc(N(C)C(=N)Nc2ccc(Br)c3ccncc23)c1`, the inhibition in assay [1] amounted to 14.4%.

Take `CN(C(=N)Nc1cccc2ccccc12)c1cccc(Br)c1`: in assay [1], the inhibition was 104%. This molecule had a pKi on Glutamate NMDA receptor of 7.27. Turning to `CN(C(=N)Nc1cccc2ccccc12)c1c(F)ccc(Cl)c1F`, in assay [1], the inhibition was determined as 37.6%. For `CN(C(=N)Nc1cccc2ccccc12)c1cccc(SCCF)c1`, in assay [1], the inhibition worked out at 76.7%. Consider `CSc1cccc(N(C)C(=N)Nc2ccc(Cl)c3ncccc23)c1`, for which the inhibition in assay [1] was determined as 8.6%. As to `CSc1cccc(N(C)C(=N)Nc2cccc3ccccc23)c1`, the inhibition in assay [1] was found to be 93.1%. On Glutamate NMDA receptor, this molecule showed a pKi of 7.40. For `CN(C(=N)Nc1cccc2ccccc12)c1cc(F)cc(Cl)c1`, the inhibition in assay [1] stood at 86.8%. The pKi at Glutamate NMDA receptor is 7.11. For `CSc1cccc(N(C)C(=N)Nc2ccc3ccccc3c2)c1`, the inhibition in assay [1] was 3.4%. As to `CN(C(=N)Nc1cccc2ccccc12)c1cccc(I)c1`, the inhibition in assay [1] came out at 106%. The same molecule showed a pKi at Glutamate NMDA receptor of 7.50.

Consider `CN(C(=N)Nc1cccc2ccccc12)c1ccc(F)c(Br)c1`, for which the inhibition in assay [1] was determined as 56.5%. Same read-out and setting: as for `CSc1cccc(N(C)C(=N)Nc2cccc3cccnc23)c1`, the figure is 72.2%; as for `CN(C(=N)Nc1cccc2ccccc12)c1cccc(Oc2ccccc2)c1`, 30%; as for `C=CSc1cccc(N(C)C(=N)Nc2cccc3ccccc23)c1`, 88.4%. The same measure, in the same setting: next, `CN(C(=N)Nc1cccc2ccccc12)c1ccc(F)c(C#N)c1`: 62.1%.

As to `CN(C(=N)Nc1cccc2ccccc12)c1cccc(C#N)c1`, in assay [1], the inhibition is 62.9%. In the case of `CN(C(=N)Nc1cccc2ccccc12)c1cccc(CO)c1`, in assay [1], the inhibition came to 20%.

With `CN(C(=N)Nc1cccc2ccccc12)c1cccc(F)c1`, in assay [1], the inhibition was 36.9%. As for `CN(C(=N)Nc1cccc2ccccc12)c1cccc(OC(F)F)c1`, the inhibition in assay [1] came out at 66.4%.

On to `COc1cc(F)cc(N(C)C(=N)Nc2cccc3ccccc23)c1`, for which, in assay [1], the inhibition turned out to be 32.9%. The same measure, in the same setting: as for `Cc1cc(N(C)C(=N)Nc2cccc3ccccc23)ccc1F`, the figure is 46.5%. Still for that read-out and setting: as for `C#Cc1cccc(N(C)C(=N)Nc2cccc3ccccc23)c1`, the figure is 74.3%; as for `CN(C(=N)Nc1cccc2ccccc12)c1cccc(Cc2ccccc2)c1`, 16.2%; as for `CSc1cccc(N(C)C(=N)Nc2nccc3ccccc23)c1`, 25.3%. On the same count and under the same terms, next, `CN(C(=N)Nc1cccc2ccccc12)c1cccc(OC(F)(F)F)c1`: 79.2%. For the molecule `CN(C(=N)Nc1cccc2ccccc12)c1cccc(Cl)c1`, the inhibition in assay [1] came to 69.2%. As for `CN(C(=N)Nc1cccc2ccccc12)c1ccc(F)c(Cl)c1`, the inhibition in assay [1] is 65.8%. Take `CN(C)c1cccc(N(C)C(=N)Nc2cccc3ccccc23)c1`: the inhibition in assay [1] came to 94.6%. The pKi at Glutamate NMDA receptor is 7.44. On to `CN(C(=N)Nc1cccc2ccccc12)c1ccc2ccccc2c1`, for which the inhibition in assay [1] was determined as 55%. As for `CC(=O)c1cccc(N(C)C(=N)Nc2cccc3ccccc23)c1`, the inhibition in assay [1] was determined as 82.3%. Further, the pKi on Glutamate NMDA receptor was 6.82. The like results for `CN(C(=N)Nc1cccc2ccccc12)c1cccc(SC(F)(F)F)c1` were, in that order, 80% and 6.35.

For `CN(C(=N)Nc1cccc2ccccc12)c1cccc(Cl)c1F`, in assay [1], the inhibition was found to be 84%. The same measure, in the same setting: as for `CN(C(=N)Nc1cccc2ccccc12)c1cc(Br)ccc1F`, the figure is 13.8%; as for `CSc1cccc(N(C)C(=N)Nc2cnccc2Br)c1`, 23.7%. For `CSc1cccc(N(C)C(=N)Nc2cncc3ccccc23)c1`, in assay [1], the inhibition was 80.7%. At Glutamate NMDA receptor, the pKi is less than 6.00. Regarding `CN(C(=N)Nc1cccc2ccccc12)c1ccc(F)c([N+](=O)[O-])c1`, the inhibition in assay [1] was 0.7%. On the same count and under the same terms, as for `C=Cc1cccc(N(C)C(=N)Nc2cccc3ccccc23)c1`, the figure is 73.9%.

The values above are taken from ChEMBL document CHEMBL3351730, “New N-aryl-N'-(3-(substituted)phenyl)-N'-methylguanidines as leads to potential PET radioligands for imaging the open NMDA receptor” (Bioorg Med Chem Lett, 2015).
